Measurements: ChEMBL document CHEMBL3232971, “Synthesis and in vitro evaluation of 12-(substituted aminomethyl) berberrubine derivatives as anti-diabetics” (2014)
Activity calls are given as the source filed them. No cut-off for these calls is given here.

Columns and labels:
3T3-L1 [1] = test: Reversal of high glucose-induced insulin resistance in mouse 3T3L1 cells assessed as relative sensitization rate at 10 umol/ml relative to rosiglitazone; type: functional
Method in brief: (§1)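 Mouse 3T3-L1 preadipocytes were grown in high-glucose DMEM with 10% FBS and phenol red. At 90% confluence they were differentiated for 4 days with FBS, insulin, dexamethasone and IBMX. Cells were replated and kept 2 days in FBS medium. Insulin resistance was induced over 4 days with low insulin and high dexamethasone. Cells were then treated with sample in phenol red-free high-glucose DMEM, at three concentrations. Controls were normal differentiated cells (blank) and untreated insulin-resistant cells (negative); rosiglitazone was the positive control.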

3T3-L1 [2] = test: Reversal of high glucose-induced insulin resistance in mouse 3T3L1 cells assessed as relative sensitization rate at 1 umol/ml relative to rosiglitazone; type: functional; method in brief: as §1
3T3-L1 [3] = test: Reversal of high glucose-induced insulin resistance in mouse 3T3L1 cells assessed as relative sensitization rate at 0.10 umol/ml relative to rosiglitazone; type: functional; method in brief: as §1
L6 [4] = test: Increase in glucose transport in rat L6 cells assessed as sensitization rate at 10 umol/ml; type: functional
Method in brief: (§2)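 Rat L6 myoblasts were grown 24 h in high-glucose DMEM with 10% FBS and phenol red. They were differentiated to myotubes in high-glucose DMEM with 2% FBS for 6–8 days, with medium changed every 48 h. Cells were then starved serum-free overnight, and 4–6 h without serum or glucose. Samples were added in serum-free DMEM with 20 mmol glucose for 16–24 h. Supernatant glucose was read by kit at OD 490 nm. Sensitization rate = (negative OD − sample OD)/(negative OD − blank OD) × 100%, tested at two concentrations.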

L6 [5] = test: Increase in glucose transport in rat L6 cells assessed as sensitization rate at 1 umol/ml; type: functional; method in brief: as §2
3T3-L1 [6] = test: Reversal of high glucose-induced insulin resistance in mouse 3T3L1 cells assessed as insulin sensitization relative to rosiglitazone; type: functional; method in brief: as §1
3T3-L1 [7] = test: Reversal of high glucose-induced insulin resistance in mouse 3T3L1 cells; type: functional, cell-based; method in brief: as §1
3T3-L1 [8] = test: Reversal of high glucose-induced insulin resistance in mouse 3T3L1 cells at 1 umol/ml; type: functional, cell-based; method in brief: as §1

Row | Structure (SMILES) | Activity (3T3-L1 [1]) [%] | Activity (3T3-L1 [2]) [%] | Activity (3T3-L1 [3]) [%] | Activity (L6 [4]) [%] | Activity (L6 [5]) [%] | fold change (FC) (3T3-L1 [6]) | Activity (3T3-L1 [7]) | Activity (3T3-L1 [8])
1 | COc1cc(CN(C)C)c2cc3[n+](cc2c1O)CCc1cc2c(cc1-3)OCO2.[Cl-] | 51.59 | -17.72 | -16.79 | 78.5 | 51.3 | – | – | –
2 | COc1cc(CN(Cc2ccccc2)Cc2ccccc2)c2cc3[n+](cc2c1O)CCc1cc2c(cc1-3)OCO2.[Cl-] | 65.58 | -9.51 | -17.34 | 70.02 | 28.39 | – | – | –
3 | COc1cc(CN2CCCC2)c2cc3[n+](cc2c1O)CCc1cc2c(cc1-3)OCO2.[Cl-] | 73.15 | -12.1 | -22.09 | 40.73 | 7.95 | – | – | –
4 | CCN(CC)Cc1cc(OC)c(O)c2c[n+]3c(cc12)-c1cc2c(cc1CC3)OCO2.[Cl-] | 75.63 | 23.48 | 2.03 | 48.83 | 5.81 | – | – | –
5 | COc1cc(CN2CCN(C)CC2)c2cc3[n+](cc2c1O)CCc1cc2c(cc1-3)OCO2.[Cl-] | 126.29 | 90.23 | -1.09 | 48.55 | 41.9 | 1.26 | Dose-dependent effect | Active
6 | COc1cc(CN2CCN(C(=O)OC(C)(C)C)CC2)c2cc3[n+](cc2c1O)CCc1cc2c(cc1-3)OCO2.[Cl-] | 107.3 | 3.14 | -43.33 | 52.51 | 23.32 | – | Dose-dependent effect | –
7 | COc1cc(CN(c2ccccc2)c2ccccc2)c2cc3[n+](cc2c1O)CCc1cc2c(cc1-3)OCO2.[Cl-] | 96.66 | 62.08 | 33.38 | 53.05 | 12.43 | – | – | –
8 | COc1cc(CN(C(C)C)C(C)C)c2cc3[n+](cc2c1O)CCc1cc2c(cc1-3)OCO2.[Cl-] | 112.25 | 28.02 | -64.34 | 46.08 | 17.97 | – | Dose-dependent effect | –
9 | COc1cc(CN2CCOCC2)c2cc3[n+](cc2c1O)CCc1cc2c(cc1-3)OCO2.[Cl-] | 115.14 | 68.72 | 28.22 | 57.22 | 26.16 | – | Dose-dependent effect | –
10 | COc1ccc2cc3[n+](cc2c1OC)CCc1cc2c(cc1-3)OCO2.[Cl-] [BERBERINE CHLORIDE] | 74.23 | 13.27 | -2.93 | 43.28 | 21.3 | – | – | –
11 | COc1cc(CN2CCCCC2)c2cc3[n+](cc2c1O)CCc1cc2c(cc1-3)OCO2.[Cl-] | 102.93 | 41.02 | 8.33 | 43.53 | 15.78 | – | Dose-dependent effect | –
